Test [1] has as its system Cell membrane. Put plainly: Induction of cell membrane depolarization in Mycobacterium bovis BCG ATCC 35734 assessed as loss in mitochondrial membrane potential at 4 x MIC90 incubated for 24 hrs by DiOC2(3) dye based fluorescence assay. The format is subcellular. The settings on record: Mycobacterium tuberculosis variant bovis. The method in brief:
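Aliquots taken at selected times and stained with DiOC2(3) (BacLight membrane potential kit). Depolarization read as a fall in red/green fluorescence ratio. CCCP 5 μM positive control, rifampicin 0.08 μM negative control.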

Test [2] relates to Mycobacterium tuberculosis variant bovis. Put plainly: Inhibition of ATP synthesis in Mycobacterium bovis BCG ATCC 35734 assessed as reduction in ATP level at 4 x MIC90 incubated for 15 mins by BacTiter-Glo microbial luminescence assay. The format is functional. The method in brief:
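Mid-log BCG diluted to OD600 0.1 in complete 7H9 and treated at 4× MIC90. At each time point, culture mixed 1:1 with BacTiter-Glo reagent for 15 min at room temperature in the dark and luminescence read. Background (media + reagent) subtracted. ATP quantified from a calibration curve of 0.1–100 nM ATP in 7H9. Rifampicin negative control.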

In test [3] the test system is Cell membrane. Put plainly: Induction of cell envelope stress in Mycobacterium bovis BCG ATCC 35734 expressing piniBAC RFP at 4 x MIC90 after 24 hrs by fluorescence analysis. The class given is subcellular. The note with it: Mycobacterium tuberculosis variant bovis. The gist of the method:
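Recombinant M. bovis BCG-piniBAC-RFP at OD600 0.2, incubated with compound for 24 h. Red fluorescence (Ex 587/Em 630 nm) normalized to OD600 to reflect promoter induction. INH (0.1–50 μM) positive control.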

The source made the active and inactive calls. The calls are words filed in the database; no cut-off is given here.

Regarding `Cc1nc2c(n1CCCCCCCCCCC[P+](c1ccccc1)(c1ccccc1)c1ccccc1)C(=O)c1ccccc1C2=O`, in the test on Cell membrane [1], the outcome was Active. Moreover, the inhibition result in test [2] was “Active”. For the compound `CCCCCCC[P+](c1ccccc1)(c1ccccc1)c1ccccc1`, the outcome in the test on Cell membrane [1] was Active. Moreover, the inhibition result in test [2] is “Active”. Consider `NNC(=O)c1ccncc1`, for which the outcome in the test with Cell membrane [3] was Active. Regarding `Cc1nc2c(n1CCCCCCCCC[P+](c1ccccc1)(c1ccccc1)c1ccccc1)C(=O)c1ccccc1C2=O`, the outcome in the test on Cell membrane [1] was Active. In addition, the inhibition entry in test [2] was “Active”. Take `CCCCCCCCCCC[P+](c1ccccc1)(c1ccccc1)c1ccccc1`: the result in the test with Cell membrane [1] was Active. The inhibition entry in test [2] was “Active”.

For the origin of these results see ChEMBL document CHEMBL5104224, “Alkyltriphenylphosphonium turns naphthoquinoneimidazoles into potent membrane depolarizers against mycobacteria” (RSC Med Chem, 2022).
